We go through 21 compounds from ChEMBL document CHEMBL4270628, “Design, synthesis, and evaluation of cystargolide-based β-lactones as potent proteasome inhibitors” (Eur J Med Chem, 2018).

Usually IC50 stands for the concentration that inhibits the measured activity by half.

In test [1] the target is T1, Proteasome Macropain subunit MB1 (Homo sapiens, UniProt P28074).
T1 sequence (P28074 whole entry): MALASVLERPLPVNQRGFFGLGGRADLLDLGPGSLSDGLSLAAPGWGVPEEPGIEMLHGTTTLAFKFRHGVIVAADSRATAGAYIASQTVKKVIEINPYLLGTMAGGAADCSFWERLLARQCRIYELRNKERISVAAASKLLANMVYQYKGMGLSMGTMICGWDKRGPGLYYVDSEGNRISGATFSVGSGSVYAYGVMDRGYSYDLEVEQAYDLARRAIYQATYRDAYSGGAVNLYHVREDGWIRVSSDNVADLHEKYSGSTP
Put plainly: Inhibition of 20S proteasome beta5 subunit in human Jurkat cell lysate using Suc-LLVY-AMC as substrate pretreated for 30 mins followed by substrate addition and measured after 60 mins by fluorescence assay. Put shortly: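 Lysate was preincubated with compound 30 min at 37 °C. 100 μM substrate solution was added: Suc-LLVY-AMC for β5, Suc-RLR-AMC for β2. IC50 by nonlinear regression, ±SD.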

In test [2] the test system is MCF7. The test can be described thus: Cytotoxicity against human MCF7 cells after 48 hrs by MTT assay. The format is functional, cell-based. The note with it: MCF7, 48 h. The method in brief: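 MCF7 cells plated at 4*10⁴ cells/mL and left overnight to adhere, then exposed to a concentration series for 48 h, with DMSO vehicle, untreated cells, and 100 μM phenylarsine oxide as controls. MTT (5 mg/mL stock in PBS) was added for 2 h at 37 °C. Formazan was dissolved in DMSO and OD read at 490 nm. The best three of quadruplicate wells were used; IC50 from nonlinear regression on normalized data, ±SD.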

In test [3] the test system is MDA-MB-231. Put plainly: Cytotoxicity against human MDA-MB-231 cells after 48 hrs by MTT assay. As to conditions: MDA-MB-231, 48 h. Type of test: functional, cell-based. The method in brief:
(§1)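 MTT viability after 48 h exposure to a concentration series; MDA-MB-231 seeded at 4*10⁴ cells/mL and adhered overnight, RPMI 8226 at 4*10⁵ cells/mL and dosed immediately. MTT (5 mg/mL in PBS) added, 2 h at 37 °C; formazan dissolved in DMSO (MDA-MB-231) or DMF/SDS pH<4 (RPMI 8226); OD 490 nm.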
(In general: Formazan colour is commonly taken as a measure of viable cells.)

The subject of test [4] is RPMI-8226. Put plainly: Cytotoxicity against human RPMI8226 cells after 48 hrs by MTT assay. As to conditions: RPMI-8226, 48 h. The format is functional, cell-based. Put shortly: as §1
Test [5] has as its target T2, Proteasome Macropain subunit MB1 (Homo sapiens) (UniProt P28074).
T2 sequence (whole entry): T1 sequence (P28074 whole entry)
The test can be described thus: Inhibition of 20S proteasome beta5 subunit in human MCF7 cells using Suc-LLVY-AMC as substrate pretreated for 1 hr followed by compound washout and cell lysis prior to substrate addition measured after 1 hr by fluorescence assay. Type of test: cell-based. Put shortly: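 Adherent MCF7 (500,000 cells/mL, overnight, ~100% confluent) dosed 1 h at 37 °C, 5% CO₂; washed twice with PBS, lysed in HEPES/Triton buffer on ice 1 h; 15 min at 37 °C, then 100 μM Suc-LLVY-AMC 1 h at 37 °C; ex 360/em 480 nm. IC50 from best three of four biological replicates per concentration.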

Test [6] concerns the target T3, Proteasome subunit beta type-1 (Saccharomyces cerevisiae (strain ATCC 204508 / S288c) (Baker's yeast), UniProt P38624).
T3 sequence (P38624 whole entry): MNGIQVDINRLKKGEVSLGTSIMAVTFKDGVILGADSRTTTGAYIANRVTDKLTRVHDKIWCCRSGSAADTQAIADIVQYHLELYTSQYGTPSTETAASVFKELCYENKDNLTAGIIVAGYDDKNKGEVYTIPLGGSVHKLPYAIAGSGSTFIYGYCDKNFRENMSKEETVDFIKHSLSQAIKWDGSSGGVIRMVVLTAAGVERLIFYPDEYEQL
The test can be described thus: Inhibition of yeast 20S proteasome beta1 subunit using fluorescent substrate pretreated for 30 mins followed by substrate addition and measured after 60 mins by fluorescence assay.

In test [7] the target is T4, Proteasome subunit beta type-2 (Saccharomyces cerevisiae (strain ATCC 204508 / S288c) (Baker's yeast), UniProt P25043).
T4 sequence (P25043 whole entry): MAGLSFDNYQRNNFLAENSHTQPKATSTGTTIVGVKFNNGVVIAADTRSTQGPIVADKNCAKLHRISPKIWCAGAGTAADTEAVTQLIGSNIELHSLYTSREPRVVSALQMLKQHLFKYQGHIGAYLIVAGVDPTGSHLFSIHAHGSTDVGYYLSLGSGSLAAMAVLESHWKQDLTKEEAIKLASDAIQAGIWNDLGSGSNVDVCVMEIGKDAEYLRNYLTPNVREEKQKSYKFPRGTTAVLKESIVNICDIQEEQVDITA
Put plainly: Inhibition of yeast 20S proteasome beta2 subunit using SUC-RLR-AMC as substrate pretreated for 30 mins followed by substrate addition and measured after 60 mins by fluorescence assay. Put shortly: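 Fluorogenic substrate was then added (100 μM Suc-RLR-AMC solution for β2) and incubated 60 min at 37 °C; cleavage read at ex 360/em 480 nm. IC50 from nonlinear regression on normalized data, ±SD.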

Active and inactive are the calls of the source. The calls are words filed in the database; no cut-off is given here.

Take `CC[C@H](C)[C@@H]1C(=O)O[C@H]1C(=O)N[C@H](C(=O)N[C@H](C(=O)OCc1ccc(Cl)cc1)C(C)C)C(C)C`: the IC50 in test [1] came out at 8.2 nM; in test [2], 918 nM; in test [3], 312 nM; in test [4], 85 nM.
In the same order, the values of `C=CCCOC(=O)[C@@H](NC(=O)[C@@H](NC(=O)[C@@H]1OC(=O)[C@H]1[C@@H](C)CC)C(C)C)C(C)C` are 6.6 nM, 523 nM, 341 nM and 272 nM.
In the same order, the values of `CC[C@H](C)[C@@H]1C(=O)O[C@H]1C(=O)N[C@H](C(=O)N[C@H](C(=O)OC)C(C)C)C(C)C` are 15.9 nM, 427 nM, 312 nM and 268 nM.
As to `CC[C@H](C)[C@@H]1C(=O)O[C@H]1C(=O)N[C@H](C(=O)N[C@H](C(=O)OCc1ccccc1)C(C)(C)C)C(C)(C)C`, the IC50 amounted to 35.9 nM in test [1], 1900 nM in test [2], 673 nM in test [3] and 1220 nM in test [4].
Regarding `CC[C@H](C)[C@@H]1C(=O)O[C@H]1C(=O)N[C@H](C(=O)N[C@H](C(=O)OCc1ccccc1)C(C)(C)C)C(C)C`, the half-inhibitory concentration (IC50) was 9.8 nM in test [1], 1140 nM in test [2], 1910 nM in test [3] and 1750 nM in test [4]. For the same compound, the inhibition result in test [5] was “inactive”.
As to `CC[C@H](C)[C@@H]1C(=O)O[C@H]1C(=O)N[C@@H](Cc1ccccc1)C(=O)N[C@@H](Cc1ccccc1)C(=O)OCc1ccccc1`, the half-maximal inhibitory concentration (IC50) in test [1] turned out to be 11.6 nM; in test [2] it was 6250 nM; in test [3], 5210 nM; in test [4], 1180 nM.
Take `CC[C@H](C)[C@@H]1C(=O)O[C@H]1C(=O)N[C@@H](CC(C)C)C(=O)N[C@H](C(=O)OCc1ccccc1)C(C)C`: the half-maximal inhibitory concentration (IC50) in test [1] worked out at 5 nM; in test [2] it was 2460 nM; in test [3], 1450 nM; in test [4], 2240 nM. Moreover, the inhibition entry in test [5] was “Active”.
Turning to `CC[C@H](C)[C@@H]1C(=O)O[C@H]1C(=O)N[C@H](C(=O)N[C@H](C(=O)OCC1CCCCC1)C(C)C)C(C)C`, the half-maximal inhibitory concentration (IC50) in test [1] was determined as 18.7 nM; in test [2], 4620 nM; in test [3] it was 3220 nM; in test [4], 303 nM.
Consider `CC[C@H](C)[C@@H]1C(=O)O[C@H]1C(=O)NCC(=O)N[C@H](C(=O)OCc1ccccc1)C(C)C`, for which the concentration for half-maximal inhibition (IC50) in test [1] amounted to 2.7 nM; in test [2] it was 2080 nM; in test [3], 678 nM; in test [4], 762 nM. In addition, the inhibition result in test [5] is “Active”.
In the same order, the values of `CC[C@H](C)[C@@H]1C(=O)O[C@H]1C(=O)N[C@@H](COCc1ccccc1)C(=O)N[C@H](C(=O)OCc1ccccc1)C(C)C` are 7.7 nM, 3450 nM, 2860 nM, 1710 nM and “Active”.
Take `CC[C@H](C)[C@@H]1C(=O)O[C@H]1C(=O)N[C@H](C(=O)N[C@H](C(=O)OCc1ccccc1)C(C)C)C(C)(C)C`: the concentration for half-maximal inhibition (IC50) was 22.8 nM in test [1], 2290 nM in test [2], 699 nM in test [3] and 748 nM in test [4]. The inhibition result in test [5] was “Active”.
Regarding `CC[C@H](C)[C@@H]1C(=O)O[C@H]1C(=O)N[C@H](C(=O)N[C@H](C(=O)OCC(C)C)C(C)C)C(C)C`, the half-maximal inhibitory concentration (IC50) stood at 8.8 nM in test [1], 664 nM in test [2], 317 nM in test [3] and 95 nM in test [4].
Take `CC(C)[C@H](NC(=O)[C@@H]1OC(=O)[C@H]1C1CCC1)C(=O)N[C@H](C(=O)OCc1ccccc1)C(C)C`: the half-maximal inhibitory concentration (IC50) is 13.2 nM in test [1], greater than 50000 nM in test [2], greater than 50000 nM in test [3] and 37200 nM in test [4]. Besides, the inhibition entry in test [5] is “inactive”.
For `CC(C)[C@H](NC(=O)[C@@H]1OC(=O)[C@H]1C1CCCC1)C(=O)N[C@H](C(=O)OCc1ccccc1)C(C)C`, the concentration for half-maximal inhibition (IC50) in test [1] was 12.9 nM; in test [2], 50600 nM; in test [3], 28200 nM; in test [4], 2350 nM. In addition, the inhibition result in test [5] was “inactive”.
For the compound `CC[C@H](C)[C@@H]1C(=O)O[C@H]1C(=O)N[C@H](C(=O)N[C@@H](Cc1ccccc1)C(=O)OCc1ccccc1)C(C)C`, the IC50 in test [1] is 5.7 nM; in test [2], 2750 nM; in test [3], 3350 nM; in test [4] it was 1100 nM.
In the same order, the values of `CC[C@H](C)[C@@H]1C(=O)O[C@H]1C(=O)N[C@H](C(=O)N[C@H](C(=O)OCc1ccc(OC)cc1)C(C)C)C(C)C` are 10.2 nM, 854 nM, 280 nM and 114 nM.
Consider `CC[C@H](C)[C@@H]1C(=O)O[C@H]1C(=O)N[C@H](C(=O)N[C@@H](CC(C)C)C(=O)OCc1ccccc1)C(C)C`, for which the IC50 in test [1] was 7.7 nM; in test [2] it was 332 nM; in test [3] it was 219 nM; in test [4] it was 286 nM. In addition, the inhibition entry in test [5] was “Active”.
The matching figures for `CC(C)C[C@@H]1C(=O)O[C@H]1C(=O)N[C@H](C(=O)N[C@H](C(=O)OCc1ccccc1)C(C)C)C(C)C`: 19.7 nM, 55300 nM, 30300 nM, 33500 nM and “inactive”.
The matching figures for `CC[C@H](C)[C@@H]1C(=O)O[C@H]1C(=O)N[C@@H](Cc1ccccc1)C(=O)N[C@H](C(=O)OCc1ccccc1)C(C)C`: 7.8 nM, 6940 nM, 3760 nM, 2610 nM and “Active”.
In the same order, the values of `CC(C)[C@H](NC(=O)[C@@H]1OC(=O)[C@H]1C1CC1)C(=O)N[C@H](C(=O)OCc1ccccc1)C(C)C` are 7.6 nM, greater than 100000 nM, greater than 100000 nM, 73900 nM and “inactive”.
Take `CC(C)C[C@H](NC(=O)[C@H](CCc1ccccc1)NC(=O)CN1CCOCC1)C(=O)N[C@@H](Cc1ccccc1)C(=O)N[C@@H](CC(C)C)C(=O)[C@@]1(C)CO1` [CARFILZOMIB]: the IC50 in test [6] was greater than 1000 nM; in test [7] it was greater than 1000 nM; in test [2], 4.1 nM; in test [3], 4.4 nM; in test [4], 6.7 nM.
